Measured values: ChEMBL document CHEMBL4406857, “Discovery of new small molecule inhibitors targeting isocitrate dehydrogenase 1 (IDH1) with blood-brain barrier penetration” (Eur J Med Chem, 2019)

Experiments:
[1] = target: T1, Isocitrate dehydrogenase [NADP] cytoplasmic (Homo sapiens, UniProt O75874, R132C); experiment: (§1) Inhibition of recombinant human C-terminal His8-tagged IDH1 R132C mutant expressed in Escherichia coli BL21 assessed as reduction in NADPH consumption using alpha-ketoglutarate as substrate preincubated for 60 mins followed by substrate addition and measured for 60 mins in presence of NADPH by diaphorase/resazurin-based fluorescence assay
T1 sequence (O75874 2-414 R132C limits assumed): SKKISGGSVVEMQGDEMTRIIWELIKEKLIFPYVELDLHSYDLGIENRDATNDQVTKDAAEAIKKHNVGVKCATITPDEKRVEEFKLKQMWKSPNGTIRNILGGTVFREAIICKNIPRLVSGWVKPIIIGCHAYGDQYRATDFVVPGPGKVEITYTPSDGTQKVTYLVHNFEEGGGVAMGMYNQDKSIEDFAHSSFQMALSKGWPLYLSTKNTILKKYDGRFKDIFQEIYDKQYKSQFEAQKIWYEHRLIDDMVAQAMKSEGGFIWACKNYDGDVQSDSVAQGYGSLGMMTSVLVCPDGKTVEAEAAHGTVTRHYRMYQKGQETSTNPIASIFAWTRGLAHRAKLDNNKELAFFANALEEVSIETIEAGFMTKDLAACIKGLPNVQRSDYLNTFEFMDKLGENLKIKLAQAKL

[2] = target: Isocitrate dehydrogenase [NADP] cytoplasmic (Homo sapiens, UniProt O75874, R132H); experiment: as §1, with “R132H” for “R132C”, “addition” for “addition and”, “diaphorase/resazurin-based” for “diaphorase/resazurin-based fluorescence”
Isocitrate dehydrogenase [NADP] cytoplasmic (Homo sapiens, UniProt O75874, R132H), sequence (O75874 2-414 R132H limits assumed): as the sequence (O75874 2-414 R132C limits assumed) above, with C131H counted along it

[3] = target: T1, Isocitrate dehydrogenase [NADP] cytoplasmic; experiment: Inhibition of IDH1 R132C mutant in human HT1080 cells assessed as reduction in 2-HG production incubated with compound for 48 hrs by D2HG assay kit based fluorescence assay; type: cell-based
[4] = Half life in ICR mouse at 1 mg/kg, iv measured upto 24 hrs by LCMS analysis; type: ADME, organism-based; details: in vivo
Outline: (§2)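 Male ICR mice (6-8 weeks, 20-25 g), nine animals, dosed 1 mg/kg by slow intravenous injection or 5 mg/kg orally. Blood sampled into EDTA at 5 min (iv only), 15 min, 30 min, 1, 2, 4, 8 and 24 h. Plasma stored at -20 °C, prepared by acetonitrile protein precipitation with dexamethasone internal standard, and analysed for parent compound. Values are means of three replicates.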

[5] = Cmax in ICR mouse at 5 mg/kg, po measured upto 24 hrs by LCMS analysis; type: ADME, organism-based; design: dose 5 mg/kg, route oral; details: in vivo; outline: as §2
[6] = Clearance in ICR mouse at 1 mg/kg, iv measured upto 24 hrs by LCMS analysis; type: ADME, organism-based; details: in vivo; outline: as §2
[7] = Oral bioavailability in ICR mouse at 5 mg/kg measured upto 24 hrs by LCMS analysis; type: ADME, organism-based; details: in vivo; for bioavailability: ICR; outline: as §2
[8] = AUC in ICR mouse at 1 mg/kg, iv measured upto 24 hrs by LCMS analysis; type: ADME, organism-based; design: time < 24 hr, dose 1 mg/kg, route intravenous; details: in vivo; outline: as §2
[9] = Volume of distribution at steady state in ICR mouse at 1 mg/kg, iv measured upto 24 hrs by LCMS analysis; type: ADME, organism-based; details: in vivo, read-out: Vdss; outline: as §2
[10] = Half life in ICR mouse at 5 mg/kg, po measured upto 24 hrs by LCMS analysis; type: ADME, organism-based; details: in vivo; outline: as §2
[11] = AUC in ICR mouse at 5 mg/kg, po measured upto 24 hrs by LCMS analysis; type: ADME, organism-based; design: dose 5 mg/kg, time < 24 hr, route oral; details: in vivo; outline: as §2
[12] = target: Isocitrate dehydrogenase [NADP] cytoplasmic (Homo sapiens, UniProt O75874); experiment: as §1, with “of wild type” for “of”, “IDH1” for “IDH1 R132C mutant”, “in NADP” for “in NADPH”, “using DL-isocitrate” for “using alpha-ketoglutarate”, “of NADP” for “of NADPH”
Isocitrate dehydrogenase [NADP] cytoplasmic (Homo sapiens, UniProt O75874), sequence (O75874 whole entry): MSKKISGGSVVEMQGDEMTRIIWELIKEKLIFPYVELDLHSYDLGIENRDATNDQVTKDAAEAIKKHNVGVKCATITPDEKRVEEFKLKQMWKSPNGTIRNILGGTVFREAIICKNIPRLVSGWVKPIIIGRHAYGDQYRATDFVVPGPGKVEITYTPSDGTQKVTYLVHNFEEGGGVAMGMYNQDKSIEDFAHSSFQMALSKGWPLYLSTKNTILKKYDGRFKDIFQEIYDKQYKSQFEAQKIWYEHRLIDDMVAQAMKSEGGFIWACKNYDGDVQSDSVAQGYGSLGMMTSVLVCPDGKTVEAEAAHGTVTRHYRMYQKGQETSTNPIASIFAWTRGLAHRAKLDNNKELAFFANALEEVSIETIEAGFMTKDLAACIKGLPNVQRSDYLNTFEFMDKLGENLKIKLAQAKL

`C[C@H](Nc1nccc(N2C(=O)OC[C@@H]2[C@H](C)F)n1)c1ncn2c1CCCc1cc(C(F)(F)F)ccc1-2` showed an IC50 [1] of 43.5 nM and an IC50 [2] of 44.3 nM.
`CC(C)[C@H]1COC(=O)N1c1ccnc(N[C@@H](C)c2ncn3c2CCc2cc(C(F)(F)F)ccc2-3)n1` showed an IC50 [3] of 12.5 nM, a half-life [4] of 0.5 h and an IC50 [1] of 9.3 nM. For the same compound, the Cmax [5] was 730 nM, the clearance [6] was 109 mL/min/kg and the bioavailability [7] was 109%. For the same compound, the AUC at 24 h [8] was 0.312 µM·h, the Vd [9] was 3 L/kg and the IC50 [2] was 1 nM. It also gave a half-life [10] of 2 h and an AUC at 24 h [11] of 1.65 µM·h.
With `C[C@H](Nc1nccc(N2C(=O)OC3(COC3)[C@@H]2c2ccccc2)n1)c1ncn2c1CCc1cc(C(F)(F)F)ccc1-2` the IC50 [1] was 9.7 nM and the IC50 [2] was 33.8 nM.
With `CC(C)[C@H]1C(C)OC(=O)N1c1ccnc(N[C@@H](C)c2ncn3c2CCc2cc(C(F)(F)F)ccc2-3)n1` (stereo partly drawn) the IC50 [1] was 15 nM and the IC50 [2] was 42 nM.
Work on `Cc1ccc2c(c1)CCc1c([C@H](C)Nc3nccc(N4C(=O)OC[C@@H]4[C@H](C)F)n3)ncn1-2` yielded an IC50 [1] of 16.3 nM and an IC50 [2] of 42.7 nM.
With `CC1Cc2c([C@H](C)Nc3nccc(N4C(=O)OC[C@@H]4[C@H](C)F)n3)ncn2-c2ccc(C(F)(F)F)cc21` (stereo partly drawn) the IC50 [1] was 93.5 nM and the IC50 [2] was 128 nM.
`C[C@H](Nc1nccc(N2C(=O)OC[C@@H]2[C@H](C)F)n1)c1ncn2c1CSc1cc(C(F)(F)F)ccc1-2` showed an IC50 [1] of 24.1 nM and an IC50 [2] of 23.8 nM.
`C[C@H](Nc1ncc(F)c(N2C(=O)OC[C@@H]2[C@H](C)F)n1)c1ncn2c1CCc1cc(C(F)(F)F)ccc1-2` gave a half-life [4] of 1.4 h, an IC50 [1] of 17 nM and a Cmax [5] of 1700 nM. For the same compound, the clearance [6] was 21 mL/min/kg, the F ([7]; 24 h) was 165% and the AUC at 24 h [8] was 1.52 µM·h. It also gave a Vd [9] of 2.1 L/kg, an IC50 [2] of 2.1 nM and a half-life [10] of 2.5 h. For the same compound, the AUC at 24 h [11] was 12.7 µM·h.
In the case of `C[C@H](Nc1nccc(N2C(=O)OC[C@@H]2[C@H](C)F)n1)c1ncn2c1CCc1ccc(C(F)(F)F)cc1-2`, the IC50 [1] is reported as 8 nM and the IC50 [2] is reported as 18.4 nM.
Work on `C[C@H](Nc1nccc(N2C(=O)OC[C@@H]2[C@H](C)F)n1)c1ncn2c1COc1cc(Cl)ccc1-2` yielded an IC50 [3] of 60.3 nM, a half-life [4] of 1 h and an IC50 [1] of 14.4 nM. The Cmax [5] was 1210 nM, the IC50 [12] was 7100 nM and the clearance [6] was 39 mL/min/kg. The bioavailability [7] was 109%, the AUC at 24 h [8] was 0.917 µM·h and the Vd [9] was 2.3 L/kg. For the same compound, the IC50 [2] was 2.2 nM, the half-life [10] was 2.4 h and the AUC at 24 h [11] was 5.01 µM·h.
In the case of `CC1Cc2cc(C(F)(F)F)ccc2-n2cnc([C@H](C)Nc3nccc(N4C(=O)OC[C@@H]4[C@H](C)F)n3)c21` (stereo partly drawn), the IC50 [1] is reported as 119 nM and the IC50 [2] is reported as 120 nM.
`C[C@H](Nc1nccc(N2C(=O)OC[C@@H]2[C@H](C)F)n1)c1ncn2c1CCc1cc(F)ccc1-2` showed an IC50 [1] of 44.5 nM and an IC50 [2] of 47.8 nM.
In the case of `C[C@H](Nc1nc(Cl)cc(N2C(=O)OC[C@@H]2[C@H](C)F)n1)c1ncn2c1CCc1cc(C(F)(F)F)ccc1-2`, the IC50 [1] is reported as 23.6 nM and the IC50 [2] is reported as 2.12 nM.
